Screening data deposited in PubChem by several laboratories.
The list is not random: actives were taken first. Their share in the collection is about 12%.
Rad51 HR inh – human RAD51 strand exchange inhibitors, primary screen, biochemical, fluorescence; DNA repair protein RAD51 homolog 1 (Homo sapiens), Q06609; hRad51 DNA strand exchange, fluorescence dequenching; inhibition, % at 10 µM; actives 0.085% (n = 200,000);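 active = inhibition above 40% at the single screening dose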;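 also: 0% = DMSO control wells and 100% = blanks with heterologous ssDNA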
Target sequence (Q06609 whole entry, looked up): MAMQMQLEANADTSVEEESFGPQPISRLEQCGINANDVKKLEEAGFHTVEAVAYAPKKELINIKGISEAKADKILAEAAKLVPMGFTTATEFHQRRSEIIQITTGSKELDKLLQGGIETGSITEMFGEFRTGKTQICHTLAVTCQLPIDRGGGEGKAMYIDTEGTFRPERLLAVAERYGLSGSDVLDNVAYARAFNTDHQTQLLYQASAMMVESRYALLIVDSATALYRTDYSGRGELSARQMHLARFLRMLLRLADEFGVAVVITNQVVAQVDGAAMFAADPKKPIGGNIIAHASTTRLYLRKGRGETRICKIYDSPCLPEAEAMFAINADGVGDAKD
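Read-out basis: percent inhibition relative to plate controls and blanks / Assay system: human Rad51 nucleoprotein filaments preassembled on unlabelled ssDNA / Timing: filaments 15 min 37 °C, then compound 30 min / Control set: per-plate controls and blanks / Technique: fluorescence dequenching at 485/520 nm / Compound: 10 µM final, single point / Also added: Fluorescein- and BHQ1-tagged 47-mer duplex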
CHOP inh – inhibitors of CHOP promoter induction, primary screen, cell-based, unfolded protein response, luciferase reporter | CHO-K1 CHOP-promoter luciferase, tunicamycin-induced, 15-18 h | actives 3.8% (n = 220,000) | inhibition, % at 10 µM;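 active = compounds that reduced the stress-induced luciferase reporter signal by more than about 70% of percent inhibition, limit read from the data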;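 also: 0% = tunicamycin plus vehicle and 100% = wells without tunicamycin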
PKD1 kinase inh – inhibitors of human PKD1 kinase, biochemical, fluorescence polarization. Serine/threonine-protein kinase D1 (Homo sapiens), Q15139. PKD1 kinase fluorescence polarization assay. inhibition, % (no concentration beside the values). actives 0.056% (n = 200,000). AID 797, 2007
Arbovirus anti – antivirals against arbovirus infection, primary screen, cell-based, full library, 10K replicate subset; arbovirus infection cell-based antiviral screen; inhibition, % at 10 µM; actives 0.37% (n = 200,000); in the data active = inhibition above about 30%
L major viab – Leishmania major promastigote growth inhibition, primary screen; Leishmania major promastigotes, resazurin fluorescence viability; actives 9% (n = 200,000); inhibition, % at 10 µM;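 also: promastigotes grown with compound for 44 hours at 28 °C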
Wee1 degr inh – Wee1 degradation inhibitors, primary screen, cell-based, HeLa, Wee1K328M-luciferase, luminescence. reporter increase, % at 5 µM. HeLa Luc-Wee1K328M stability; 100% = proteasome inhibitor MG132 effect. actives 1.2% (n = 220,000). AID 1321, 2008. Wee1-like protein kinase (Homo sapiens), P30291;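 active = activation above the mean of all tested compounds plus 3 SD, set per screening run, cut at about 8.8% in these data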;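 also: cells exposed to compound for 20 h before luminescence read; 0% = DMSO alone and 100% = MG132 at 30 µM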
Active calls of the source: *; nt = not tested or not shown. Rule as the data show it, unless noted: active = inhibition above about 50%; inactive = the rest.

SMILES	Rad51 HR inh	CHOP inh	PKD1 kinase inh	Arbovirus anti	L major viab	Wee1 degr inh
COc1ccc(CCNC(=O)/C(C#N)=C/c2cccc(OCc3ccccc3)c2)cc1OC	3	11	6	-10	100*	1
COc1ccc(C(=O)NCC(=O)OCC(=O)Nc2cc([N+](=O)[O-])ccc2F)cc1	12	1	-2	2	2	-2
N=C(N)SCc1cn2ccccc2n1	11	-2	11	-4	-5	8.8*
C1=C(c2ccccc2)N2CCN=C2S1	2	86*	4	6	0	0
COc1ccc(-c2cc3ccccc3n2CC(O)CN2CCC(C)CC2)cc1 (configuration not stated)	-18	28	3	21	87*	1
COc1cc(OC)c(/C=C2/C(=O)Nc3ccccc32)c(OC)c1	nt	13	nt	nt	nt	nt
COc1ccc(OC)c(NC(=O)CN(c2ccc(C)cc2)S(=O)(=O)c2c(C)noc2C)c1	-1	-1	-9	-1	75*	0
CCC(OC(C)=O)c1cc2c(cc1[N+](=O)[O-])OCCO2 (configuration not stated)	-3	-2	1	1	0	3
Cc1[nH]c2ccccc2c1/C=N/Nc1nc(Nc2ccc(F)cc2)nc(N2CCOCC2)n1	-7	61	-14	-45	99*	-1
COc1ccc(C2=NC(CO)(CO)CO2)cc1	-3	17	-1	6	-6	-1
CCOC(=O)c1ccc(N2C(=O)CC(N3CCN(Cc4ccccc4)CC3)C2=O)cc1 (configuration not stated)	-4	1	-3	4	-8	1
S=C(NCCCn1ccnc1)NC1CCCCC1	3	15	-6	-4	-4	-2
COc1cc(/C=N/NC(=O)CN(CCc2ccccc2)S(=O)(=O)c2ccc(NC(C)=O)cc2)cc(OC)c1OC	2	-20	-4	-5	60*	1
C=CCN1CCN(C(CCC)c2nnnn2Cc2ccco2)CC1 (configuration not stated)	-5	-6	-5	0	-7	1
CCCn1c(N)cc(=O)n(CCC)c1=O	20	-7	-10	3	4	0
COc1ccc(OC)c(NC(=O)CCc2c[nH]c3ccccc23)c1	-27	16	1	-19	8	-2
C(=N\Nc1nc2ccccc2s1)/c1ccccn1	-9	101*	nt	nt	nt	-4
COC(=O)/C(C#N)=C(/Nc1ccc(F)c(Cl)c1)C(F)(F)F	nt	-2	nt	nt	nt	-1
Cc1ccc(OCC(=O)N/N=C/c2cc([N+](=O)[O-])ccc2N2CCCCC2)cc1	nt	29	-3	-2	96*	1
COc1ccc(-c2cc3ccccc3n2CC(O)Cn2nc(C)cc2C)cc1 (configuration not stated)	-7	42	3	28	11	5
Cn1cnnc1SCC(=O)Nc1ccc(Cl)c(S(=O)(=O)N2CCOCC2)c1	-2	8	-2	4	-1	-2
COC(=O)c1ccccc1NC(=O)c1cc(OC)cc(OC)c1	-14	82*	3	-7	-6	-1
C=C(C)CNC(=S)Nc1cccc(S(=O)(=O)NC2=NCCC2)c1	3	-4	0	6	-1	2
COc1ccc(NC(=O)CC2(Cc3ccccc3)CCOC(C)(C)C2)cc1 (configuration not stated)	nt	55	-7	2	55*	5
COC(=O)C1CCN(c2ccc(C(N)=O)cc2[N+](=O)[O-])CC1	-3	19	-1	0	-6	1
Cc1ccc([N+](=O)[O-])cc1S(=O)(=O)n1ccnc1C	nt	-5	-8	1	7	-1
O=C(CCc1nnc(CCc2ccccc2)o1)NC(c1cccnc1)C(F)(F)F (configuration not stated)	16	5	nt	nt	nt	1
CCOC(=O)CC1=NS(=O)(=O)c2ccccc2N1	-3	15	1	77*	-5	-2
Cc1nn(C)c(Sc2ccccn2)c1[N+](=O)[O-]	10	24	nt	nt	nt	-3
